RORA inh: blocks the human nuclear receptor RORA. P35398. CHO-K1 Gal4-RORA LBD luciferase reporter, luminescence. inhibition, % at 10 µM. 65,000 compounds, 0.43% hits;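 active = inhibition above the mean of all tested compounds plus 3 SD, cut at about 52% in these data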;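 also: 0% = RORA-transfected cells with DMSO and 100% = mock-transfected cells lacking RORA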
Target sequence (P35398 whole entry, looked up, the tested form may be a part): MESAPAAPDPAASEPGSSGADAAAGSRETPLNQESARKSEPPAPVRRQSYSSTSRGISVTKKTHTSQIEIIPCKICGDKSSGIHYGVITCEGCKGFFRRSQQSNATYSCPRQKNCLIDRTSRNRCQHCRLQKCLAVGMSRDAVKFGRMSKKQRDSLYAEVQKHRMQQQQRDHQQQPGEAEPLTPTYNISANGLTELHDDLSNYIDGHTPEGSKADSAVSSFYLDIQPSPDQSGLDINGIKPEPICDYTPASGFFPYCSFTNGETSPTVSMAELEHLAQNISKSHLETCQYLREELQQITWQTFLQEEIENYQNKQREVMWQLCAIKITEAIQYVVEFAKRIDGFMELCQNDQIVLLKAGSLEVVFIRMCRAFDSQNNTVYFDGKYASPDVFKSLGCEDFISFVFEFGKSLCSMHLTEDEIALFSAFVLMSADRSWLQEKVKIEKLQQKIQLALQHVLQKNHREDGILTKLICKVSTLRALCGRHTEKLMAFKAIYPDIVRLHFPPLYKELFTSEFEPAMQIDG
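Test system: CHO-K1 cells with Gal4-hRORA LBD fusion and pG5-luc reporter | Timing: 20 h compound treatment, 37 °C | Detection: Luminescence from basal luciferase reporter expression | Read-out basis: % inhibition of basal luciferase versus +RORA/-RORA DMSO controls | Repeats: One measurement per compound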
An asterisk follows results filed as active. This is one part of a sample in which hits are shown more often than they occur.

SMILES	RORA inh
CCCCc1ccc(NC(=O)C2CCN(S(C)(=O)=O)CC2)cc1	6
CC(=O)N1CCc2c(sc(NC(=O)c3ccc4c(c3)OCCO4)c2C#N)C1	-49
N#Cc1c(NC(=O)CSc2ncn[nH]2)sc2c1CCCCC2	88*
O=S(=O)(C/C(=C/CO)S(=O)(=O)c1ccccc1)c1ccccc1	89*
Cc1cc(-n2nc(C)cc2C)nc(NS(=O)(=O)c2ccccc2)n1	-6
CC1CCN(C(=O)CN2C(=O)C(C)(C)Oc3ccc(C(=O)NC4CCCC4)cc32)CC1	-10
O=C(Nc1ccccc1N1CCN(C(=O)c2ccccc2)CC1)c1cc2ccccc2o1	-7
COc1ccc(C2CCCN2C(=O)Nc2cccc(C(C)=O)c2)cc1OC (centres undefined)	-5
Cc1ccc(-n2nnnc2SCC(=O)N2CCN(C(=O)c3ccco3)CC2)c(C)c1	1
C#CCN1C(=O)C(O)(CC(=O)c2ccc3c(c2)OCCO3)c2ccccc21 (centres undefined)	-7
CCOc1ccc(-c2noc(CCC(=O)O)n2)cc1	54*
Cc1cnc(NC(=O)COc2ccccc2Cl)s1	74*
Cc1ccc2nc(Nc3ccc4[nH]c(=O)[nH]c4c3)c(-n3nc(C)cc3C)nc2c1	-59
c1ccc(-c2noc(-c3ccc4c(c3)OCO4)n2)nc1	78*
CCC1SC2=NC(C)=C(C(=O)OC)C(c3cccs3)N2C1=O (centres undefined)	-7
Cc1ccc2c(c1)N(CC(=O)NCCc1c[nH]c3ccccc13)C(=O)CO2	3
CC(=O)Nc1ccc(S(=O)(=O)Nc2cccc(N(C)S(C)(=O)=O)c2)cc1	0
CC1CCc2cc(F)cc3c(O)c(C(=O)Nc4cnccn4)c(=O)n1c23 (centres undefined)	20
O=C(COc1ccccc1)Nc1nc2ccccc2[nH]1	-55
O=C(NCCCn1ccnc1)c1cc(-c2cccs2)on1	-92
Cn1c(-c2ccc(Br)o2)nc2ccccc21	-73
Cn1nnc(NC(=O)CSc2ccc(Cl)cc2)n1	-10
Cc1nc(SCC(=O)Nc2c(C)n(C)n(-c3ccccc3)c2=O)n[nH]1	5
CCCCOc1ccccc1NC(=O)CSc1nnnn1C(C)(C)C	2
Cc1ccc(C)n1-n1c(C)nc2sc3c(c2c1=O)CCCCC3	10
SMILES	RORA inh
CCN(CC)C(=O)COc1ccc(-c2ccccc2)cc1	-44
Cc1cccc(NC(=O)CSc2nnc(-c3cc(C)n(-c4ccccc4)c3C)o2)c1C	63*
N#C/C(C(=O)c1ccccc1)=C1/SC=C(N)N1c1ccccc1	-31
Cc1[nH]nc(N=CC2=C(O)CC(C)(C)CC2=O)c1-c1ccc(Cl)cc1	-83
COCCn1nnnc1C(c1ccc(C)cc1)N1CCN(Cc2ccc3c(c2)OCO3)CC1 (centres undefined)	9
Cc1ccc2[nH]c3c(N4CCN(Cc5ccc6c(c5)OCO6)CC4)ncnc3c2c1	82*
COc1ccc(-c2nc(-c3ccccc3OC)no2)cc1OC	-56
CCOC(=O)Cc1csc(SCc2nc3ccccc3c(=O)[nH]2)n1	-18
COc1ccc(-n2c(SCCC(=O)O)nnc2-c2ccncc2)cc1	7
COCC(C)NC(=O)CCS(=O)(=O)c1nc(-c2ccc(OC)cc2)cc(C(F)(F)F)n1 (centres undefined)	17
CCCCn1c(SCc2nnc(-c3ccccc3)o2)nc2c1c(=O)n(C)c(=O)n2C	6
CCc1nnc(NC(=O)CSc2nc3cccnc3n2C2CCCCC2)s1	10
CCN(CC)C(=O)c1sc2nc(-c3ccc(OC)cc3)cn2c1C	-98
Cn1c(CNc2ccccc2)cc(=O)n(C)c1=O	2
CN(C)CCCN1C(=O)C(O)=C(C(=O)c2cccs2)C1c1ccccn1 (centres undefined)	0
CCOc1nc(-c2ccccc2)ccc1-c1noc(COC)n1	-3
COc1ccc(CCNC(=O)CSc2nc(-c3ccco3)cc(C(F)(F)F)n2)cc1OC	-14
COc1ccc(C(=O)Nn2c(SCC(=O)NCC3CCCO3)nc3ccccc3c2=O)cc1 (centres undefined)	67*
CCOC(=O)N1CCN(Cc2nc3c(c(=O)[nH]c(=O)n3C)n2CCCc2ccccc2)CC1	20
O=C(Nc1nnc(C(F)(F)F)s1)c1cccnc1	-66
O=C(COc1ccccc1Cl)Nc1ccc(Cl)cn1	-62
Nc1c(C(=O)Nc2ccc(Cl)cc2)oc2ccccc12	-74
CC1(C)C(c2ccccc2)=NC(c2ccc(F)cc2)N1O (centres undefined)	-2
CCCCc1ccc(C2C(C#N)=C(N)SC(N)=C2C#N)s1	-8
COc1cc2ccccc2cc1C(=O)Nc1cccnc1	-77
SMILES	RORA inh
CCCOc1ccccc1C1CC(=O)Nc2cc3c(cc21)OCCO3 (centres undefined)	60*
c1ccc(N2CCN(c3nc4cc5c(cc4s3)OCCO5)CC2)cc1	-77
COc1cc(-c2nnc3sc(-c4cccnc4)nn23)cc(OC)c1OC	15
Cc1oc(-c2ccccc2F)nc1CN1CCC(C(=O)NCc2cccs2)CC1	-1
Cc1nnc2sc(-c3cc4ccccc4o3)nn12	-57
Cc1cccc(C)c1OCc1nnc(SCC(=O)Nc2ccccc2F)o1	10
COCCn1c(C)cc(C(=O)COC(=O)c2n[nH]c3ccccc23)c1C	58*
Cn1c(SCc2ccccc2Cl)nnc1-c1cnccn1	-52
COc1ccc(CN(CC(=O)NCC2CCCO2)C(=O)CCC(=O)Nc2cc(C)ccn2)cc1 (centres undefined)	-9
CC(C)(C)c1ccc(-c2nnc(SCC(=O)O)n2N)cc1	-8
N#CC(C#N)=c1ccc2c(c1)NC1(CCCCC1)N=2	58*
O=C(c1ccc2c(c1)OCO2)N1CCc2ccccc2C1	-66
CCCN1Cc2cccc(C(=O)NCc3cccs3)c2C1=O	10
COc1ccc(S(=O)(=O)Nc2cccc(SC)c2)cc1OC	0
CC(C)Cn1c(N)c(C(=O)CSc2ccc3c(c2)OCCO3)c(=O)n(C)c1=O	78*
CC(=O)NCCn1c(SCC(=O)NCC2CCCO2)nc2ccccc2c1=O (centres undefined)	6
c1ccc(-c2noc(C3CCCCC3)n2)nc1	-61
O=C(c1ccc(S(=O)(=O)N2CCOCC2)cc1)N1CCN=C1SCc1cccnc1	8
O=C(Cc1ccccc1)Nc1c(C(=O)N2CCOCC2)cnn1-c1ccccc1	-11
c1ccc(CCc2nc(-c3ccccn3)no2)cc1	-54
Cc1ccccc1Cc1c(C)nc2ncnn2c1C	5
CCOC(=O)c1[nH]c(C)c(C(=O)Nc2ccccc2F)c1C	-110
O=S(=O)(c1ccccc1)N1CCN(c2cc(-c3ccccc3)nc3ncnn23)CC1	70*
CCOC(=O)N1CCC(N2Cc3cccc(C(=O)N4CC(C)CC(C)C4)c3C2=O)CC1 (centres undefined)	12
O=C1COc2ccc(OCc3ccc(F)cc3)cc21	-78
SMILES	RORA inh
c1ccc(-c2noc(CN3CCN(c4ccccc4)CC3)n2)cc1	9
NC(=O)c1ccc(NC(=O)CCCc2nc(-c3ccccc3Cl)no2)cc1	0
CC(=O)Nc1ccc(-n2c(C)nc(=O)c(-c3ccccc3)c2C)cc1	10
CCn1c(NCc2ccccn2)nc2c1c(=O)n(C)c(=O)n2C	-2
C=C(C)Cn1c(N2CC(C)CC(C)C2)nc2c1c(=O)[nH]c(=O)n2C (centres undefined)	8
Cn1c(-c2ccccc2)cc2c3no[n+]([O-])c3ccc21	66*
Nc1nc(N)c2sc3nc4c(cc3c2n1)CCC4	-56
CCCCN(C)C(=O)C1CCC(=O)N(c2cc(OC)c(OC)c(OC)c2)C1c1ccc(OC)cc1 (centres undefined)	-10
O=C(Nc1ccc(Cl)cc1)N1CC=CCC1	-52
CCOC(=O)N1CCC(NC(=O)C2CCCN(Cc3nc(-c4cccc(Cl)c4)oc3C)C2)CC1 (centres undefined)	63*
CCC1CCCCN1C(=O)CSc1nc(N)c(NC(=O)c2ccc(OC)c(OC)c2)c(=O)[nH]1 (centres undefined)	20
c1nc(N2CCN(Cc3ccc4c(c3)OCO4)CC2)c2[nH]cnc2n1	22
